Only some compounds are listed: those with a hit (about 1.2% of all), similar ones and a draw of the others.
G6PDH counter: L. mesenteroides G6PDH inhibition counter-screen. 200,000 compounds, 0.12% hits. Purified L. mesenteroides G6PDH, diaphorase/resazurin coupled fluorescence, 45 min. inhibition, % at 5 µM. AID 1020; in the data active = inhibition above about 50%
PfG6PD inh: PfG6PD (Plasmodium falciparum) enzyme inhibition. PfGluPho enzyme, NADPH resazurin-diaphorase fluorescence. AID 504690. 350,000 compounds, 0.78% hits. inhibition, % at 20 µM;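 active = inhibition reaching at least a set limit at 20 µM in the primary screen, cut at about 59% in these data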;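 also: 0% = DMSO wells with substrate and 100% = DMSO wells lacking glucose-6-phosphate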
Diaph act CS: activates diaphorase or chemically reduces, flagging diaphorase assay artifacts | Diaphorase/resazurin coupled assay, resorufin fluorescence, 16 min; hits give high values; 1 = vehicle wells, 0 = NADH-free wells | activation factor at 20 µM | 190,000 compounds, 0.005% hits | AID 1229;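 active = diaphorase activity raised at least twofold by the compound at 20 µM; inactive = activation factor below 2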
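Measured by – red resorufin fluorescence at 544/590 nm excitation/emission · Test system – Clostridium kluyveri diaphorase, purified enzyme · Incubation – reaction time 16 min, room temperature · Buffer or medium – 50 mM HEPES pH 7.4 with 4.542 mM MgCl2, 0.005% Tween 20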
Diaph inh CS: counter-screen for diaphorase-based assays: diaphorase inhibitors and chemical oxidizers; diaphorase resazurin-to-resorufin fluorescence, NADH, 16 min; bacterial (C. kluyveri) enzyme, not human; inhibition, % at 20 µM; 190,000 compounds, 0.69% hits; AID 1217;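 active = primary screen inhibition at 20 µM above a set limit, cut at about 50% in these data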;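 also: plate controls were DMSO with full reaction for no effect and wells lacking NADH for full effect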
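Detection: fluorescence of resorufin formed from resazurin, Ex 544/Em 590 nm; test system: Clostridium kluyveri diaphorase enzyme; amount: 0.14 U/mL diaphorase, enzyme working solution; times: 16-min room-temperature incubation before reading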
HKDC1 inh: blocks human hexokinase HKDC1 activity | Q2TB90 | recombinant HKDC1, G6PDH/diaphorase resazurin coupled fluorescence | inhibition, % at 20 µM | 340,000 compounds, 0.16% hits | AID 493160;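 active = inhibition above about 35% when tested at 20 µM, limit read from the data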;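 also: plate controls were DMSO wells with enzyme for no effect and DMSO wells lacking enzyme for full effect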
Target sequence (Q2TB90 whole entry, looked up): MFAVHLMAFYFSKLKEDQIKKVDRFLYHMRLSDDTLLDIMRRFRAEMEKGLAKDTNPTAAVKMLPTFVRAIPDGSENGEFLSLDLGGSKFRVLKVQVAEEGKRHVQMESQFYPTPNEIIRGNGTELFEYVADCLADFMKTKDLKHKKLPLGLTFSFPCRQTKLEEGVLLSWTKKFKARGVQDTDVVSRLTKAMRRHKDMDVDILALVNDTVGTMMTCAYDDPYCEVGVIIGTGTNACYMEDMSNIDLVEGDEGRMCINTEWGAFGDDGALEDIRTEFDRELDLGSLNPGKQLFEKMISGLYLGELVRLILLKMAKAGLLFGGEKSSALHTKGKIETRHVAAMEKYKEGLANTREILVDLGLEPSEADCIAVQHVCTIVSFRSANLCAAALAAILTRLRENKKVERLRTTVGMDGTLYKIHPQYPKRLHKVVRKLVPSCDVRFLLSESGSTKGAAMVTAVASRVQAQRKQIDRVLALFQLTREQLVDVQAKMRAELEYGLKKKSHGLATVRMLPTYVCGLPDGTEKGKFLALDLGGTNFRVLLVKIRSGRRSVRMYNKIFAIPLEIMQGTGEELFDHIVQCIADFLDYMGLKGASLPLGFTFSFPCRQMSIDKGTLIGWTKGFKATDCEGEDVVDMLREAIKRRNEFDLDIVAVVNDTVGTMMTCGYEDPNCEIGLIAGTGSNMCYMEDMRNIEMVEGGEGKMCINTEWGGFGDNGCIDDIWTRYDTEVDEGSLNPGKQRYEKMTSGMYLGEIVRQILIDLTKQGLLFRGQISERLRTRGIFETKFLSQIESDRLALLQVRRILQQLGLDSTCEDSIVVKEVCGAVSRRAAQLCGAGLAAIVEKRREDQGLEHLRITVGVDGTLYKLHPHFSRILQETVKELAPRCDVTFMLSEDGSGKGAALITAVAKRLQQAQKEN
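Test system: Recombinant HKDC1 (HK5) hexokinase enzyme, produced in-house | Input: HKDC1 at 5 µg/mL | Buffer or medium: Tris pH 8.0 buffer with MgCl2, Tween-20, BSA, BME | Schedule: 90 min reaction incubation at room temperature, dark | Technique: Resazurin-to-resorufin fluorescence via G6PDH and diaphorase coupling, 525/613 nm | Controls: DMSO wells with and without enzyme mix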
PfG6PD confirm: PfG6PD inhibition, single-dose confirmed. shares compounds with PfG6PD inh. recombinant PfGluPho, NADPH-diaphorase-resazurin fluorescence. inhibition, % at 20 µM. 2,400 compounds, 34% hits. AID 504753;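 active = inhibition of at least 50% at 20 µM in any single replicate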;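 also: 0% = DMSO with substrate and 100% = DMSO lacking glucose-6-phosphate substrate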
Diaph ctr 10uM: inhibits diaphorase or oxidizes, flagging false PfG6PD hits | shares compounds with PfG6PD inh | diaphorase-coupled resazurin reduction, fluorescence, NADPH 10 uM | inhibition, % at 20 µM | 820 compounds, 39% hits;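 active = average inhibition reaching 50% or more with the compound at 20 µM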;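 also: resorufin red fluorescence formed as diaphorase reduces resazurin using NADPH; 0% = DMSO with enzyme and 100% = DMSO without enzyme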
Diaph ctr 30uM: counter-screen for P. falciparum G6PD inhibitors: diaphorase inhibitors, oxidizers; 820 compounds, 29% hits; inhibition, % at 20 µM; Diaphorase/resazurin coupled assay, resorufin fluorescence, 30 uM NADPH; shares compounds with PfG6PD inh;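 active = inhibition averaging 50% or more, tested at 20 µM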;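 also: 0% = DMSO with enzyme and 100% = DMSO wells lacking diaphorase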
* marks the source's active call; other numbers are inactive results.

Screening O=C(Nc1nnc(CSCc2ccc(Cl)cc2)s1)c1cccc([N+](=O)[O-])c1 returned G6PDH counter 2.7, PfG6PD inh 51.8, Diaph act CS 0.9, Diaph inh CS 12.9 and HKDC1 inh -1.0.
Screening CCc1ccc(C(=O)NNC(=O)c2ccc(OCC(=O)N3CCOCC3)c(OC)c2)cc1 returned PfG6PD inh 1.7 and HKDC1 inh -6.6.
Screening CC1(C)Cc2c(c(-c3ccco3)nc3sc4c(NCCN5CCOCC5)ncnc4c23)CO1 returned G6PDH counter -9.1, PfG6PD inh 10.7, Diaph act CS 0.8, Diaph inh CS 18.2 and HKDC1 inh 9.1.
`O=C(COC(=O)c1ccccc1C(=O)c1ccc(Cl)cc1)NCc1ccccc1` gave G6PDH counter -12.8, PfG6PD inh 80.6*, Diaph act CS 0.8, Diaph inh CS 22.7, HKDC1 inh -6.0 and PfG6PD confirm 44.8.
Screening O=C(CSc1nnc(CNC(=O)c2ccccc2)o1)Nc1nccs1 returned PfG6PD inh -15.9 and HKDC1 inh 0.1.
For COc1cccc(CNc2ccc3[nH]c(=O)[nH]c3c2)c1OCc1ccccc1 the results were PfG6PD inh 28.9 and HKDC1 inh 12.5.
`COc1ccc2c(c1)sc1nc(-c3ccccc3)cn12` gave G6PDH counter 14.6, PfG6PD inh 97.8*, Diaph act CS 0.8, Diaph inh CS 20.5, HKDC1 inh 7.1 and PfG6PD confirm 26.4.
Screening CN1CC(=O)N(CC(=O)Nc2ccc(N(C)C)cc2)c2ccccc2C1=O returned G6PDH counter 6.8, PfG6PD inh 62.9*, Diaph act CS 1, Diaph inh CS 1.3, HKDC1 inh 3.7 and PfG6PD confirm 5.5.
Screening O=C(CCNC(=O)C1CCN(S(=O)(=O)c2ccccc2)CC1)NCc1ccc(Cl)c(Cl)c1 returned PfG6PD inh -14.7 and HKDC1 inh -1.5.
`Cc1cc(C)c(S(=O)(=O)/N=C2\C=C(NS(=O)(=O)c3ccccc3)C(=O)c3ccccc32)c(C)c1` gave PfG6PD inh 1.4 and HKDC1 inh 19.3.
Screening CCOC(=O)CN1NC2(CCCCCCC2)NC1=S returned PfG6PD inh 66.0*, HKDC1 inh -2.4 and PfG6PD confirm -24.2.
For COc1ccc(N2C(=O)/C(=C/c3cccs3)NC2=S)cc1 the results were G6PDH counter 3.4, PfG6PD inh 79.3*, Diaph act CS 0.7, Diaph inh CS 26.8, HKDC1 inh -35.6, PfG6PD confirm 63.6*, Diaph ctr 10uM -16.1 and Diaph ctr 30uM -8.0.
For CSc1ccccc1C(=O)OCC(=O)Nc1ccc(N2CCOCC2)cc1 the results were PfG6PD inh 3.4 and HKDC1 inh -2.0.
For O=c1cc(CSc2nnc(Nc3ccccc3F)s2)nc2sccn12 the results were G6PDH counter 5.7, PfG6PD inh 39.5, Diaph act CS 0.8, Diaph inh CS 16.5 and HKDC1 inh -2.7.
Screening O=C(/C=C/C(Cl)(Cl)Cl)Nc1ccc(Cl)cc1 returned PfG6PD inh 95.8*, HKDC1 inh 2.3 and PfG6PD confirm 17.7.
`Cc1ccc(-c2ccc(/C=N/N=C3/NC(=O)C(CC(=O)O)S3)o2)c([N+](=O)[O-])c1` (stereo unspecified) gave G6PDH counter -1.2, PfG6PD inh -16.9, Diaph act CS 0.7, Diaph inh CS 28.3 and HKDC1 inh 9.9.
`O=C(c1ccccc1Cl)N(C(=O)c1ccccc1Cl)c1nccc(-c2cccs2)n1` gave G6PDH counter 21.4, PfG6PD inh 110.0*, Diaph act CS 0.8, Diaph inh CS 21.7, HKDC1 inh 8.4, PfG6PD confirm 69.1*, Diaph ctr 10uM 72.8* and Diaph ctr 30uM 65.1*.

From PubChem BioAssay
